Bioassay records deposited in PubChem BioAssay by several laboratories.
H69AR inhibit: proliferation blockers of H69AR lung cancer cells, primary screen, cell-based, human, 86K library | H69AR lung tumor viability, ATP luminescence, 72 h; stronger effect = lower value | viability, % at 10 µM | 85,000 tested, 6% active;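 active means viability at or below 40%; inactive means viability above 40%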;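 further: multidrug resistant small cell line overexpressing MRP-1 efflux transporter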
HUVEC prolif 384: inhibitors of HUVEC proliferation, primary screen, cell-based, 384-well; CellTiter-Glo luminescence, 72 h; stronger effect = lower value; viability, % at 10 µM (by protocol); 86,000 tested, 1.1% active;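 active means viability at or below 30%; inactive means viability above 30%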
bCat KO growth: primary screen for growth suppressors in beta-catenin knockout HCT116 cells (colon tumor, human) | HCT116 beta-catenin knockout viability, CellTiter-Glo, 60 h; stronger effect = lower value | viability, % at 10 µM | 140,000 tested, 1.5% active | AID 818, 2007;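 active means viability at or under a set limit, the compound median less 4 SD, cut at about 6% in these data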
Lung fibro prol: antiproliferative effect on LL 47 fibroblasts – human, LL 47 cells, CellTiter-Glo luminescence, primary screen. LL 47 human lung fibroblast viability, ATP luminescence; stronger effect = lower value. viability, % at 10 µM. 85,000 tested, 1.1% active. AID 719, 2007;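 active means viability at or below 50% in the single dose screen; inactive means viability above 50%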;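 further: compound exposure lasted 72 h before the ATP readout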
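Test system: LL 47 human lung fibroblasts / Incubation: 72 h compound exposure at 37 °C after overnight plating / Technique: luminescent ATP detection, CellTiter-Glo / Compound dosing: 0.1% DMSO in all compound wells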
Candida biofilm: clotrimazole potentiators killing Candida biofilms, primary screen, with clotrimazole, Alamar Blue; 85,000 tested, 0.14% active; inhibition, % at 6 µM; AID 834, 2007; C. albicans biofilm + clotrimazole;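 active means inhibition above 20%; inactive means inhibition below 20%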;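 further: preformed 24 hr biofilms exposed to compound for 48 hr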
HCT116 PTEN-null: growth suppression of PTEN-null HCT116, primary screen, cell-based, CellTiter-Glo | HCT116 PTEN-null viability, 60 h; stronger effect = lower value | viability, % at 10 µM | 140,000 tested, 1.2% active;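 active means viability at or below a set limit, 4 SD under the median of all tested compounds, cut at about 3.7% in these data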;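 further: PTEN knockout HCT116 line with beta catenin targeted HCT116 as companion control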
Large screens that a line does not name were inactive. Many of the other results were omitted from the sample, so hits are more common in it than they were.

O=C1Nc2ccc(F)cc2C12SCCS2	none (no result: H69AR inhibit, HUVEC prolif 384, Lung fibro prol, Candida biofilm)
COc1cc2c(cc1OC)C(SC)=NC(C)(C)C2	bCat KO growth 2.2
COc1ccc(OC)c(NC(=O)C(CC(=O)O)NCc2ccco2)c1 (stereo not given)	none (no result: H69AR inhibit, HUVEC prolif 384, Lung fibro prol, Candida biofilm)
O=C(NCCN1CCOCC1)NC1(C(F)(F)F)Oc2ccccc2O1	H69AR inhibit 18
CCc1nnc(NC(=O)CSc2ncnc3c2oc2ccccc23)s1	none
CSc1nccc(Oc2ccc(C#N)cc2)n1	none (no result: H69AR inhibit, HUVEC prolif 384, Lung fibro prol, Candida biofilm)
CN1CCN(Cn2cc(/C=C/C(=O)c3ccccc3)c3ccccc32)CC1	H69AR inhibit 12
Cc1cccc(C)c1NC(=S)NC(C)CCc1ccccc1 (stereo not given)	none (no result: H69AR inhibit, HUVEC prolif 384, Lung fibro prol, Candida biofilm)
Cc1ccc(C2c3c(-c4ccccc4O)n[nH]c3C(=O)N2Cc2ccncc2)cc1 (stereo not given)	H69AR inhibit 7.6
COc1cccc(-c2nnc(Nc3nc4c(F)cccc4s3)o2)c1	HUVEC prolif 384 15.6
Cc1ccc([N+](=O)[O-])cc1NC(=O)C(Sc1ccccc1)c1ccccc1 (stereo not given)	none (no result: H69AR inhibit, HUVEC prolif 384, Lung fibro prol, Candida biofilm)
O=C(OCc1ccc(Cl)cc1Cl)c1ccncc1	none (no result: H69AR inhibit, HUVEC prolif 384, Lung fibro prol, Candida biofilm)
CCOC(=O)c1cnn(-c2sc(C(=O)OCC)c(C)c2C(=O)OCC)c1N	H69AR inhibit 24.0 (no result: bCat KO growth, HCT116 PTEN-null)
CCC(SC1=N/C(=C/c2ccccc2OC)C(=O)N1c1ccccc1)C(=O)Nc1cc(C)on1 (stereo not given)	none (no result: H69AR inhibit, HUVEC prolif 384, Lung fibro prol, Candida biofilm)
CCOC(=O)COn1c2c(c3c4no[n+]([O-])c4ccc31)CCCC2	none (no result: H69AR inhibit)
Cc1cc(C)c(C(=O)COc2cccnc2[N+](=O)[O-])cc1C	H69AR inhibit 1.1
COc1ccc(OCCCC(=O)Nc2cc([N+](=O)[O-])ccc2C)cc1	none (no result: H69AR inhibit, HUVEC prolif 384, Lung fibro prol, Candida biofilm)
O=C(CSc1nc2ccccc2[nH]1)Nc1cc(C(F)(F)F)ccc1N1CCOCC1	H69AR inhibit 31
Cn1cccc1-c1nc2ccc(NC(=O)c3ccccc3)cc2[nH]1	none (no result: Lung fibro prol)
CSCC[C@H](NC(=O)c1ccc(Cl)c(S(=O)(=O)N2CCCC2)c1)c1nc2ccccc2[nH]1	none
COCCn1c(SCC(=O)Nc2ccc(S(=O)(=O)N(C)C)cc2)nc2ccccc21	H69AR inhibit 35
CC(C)(C)C(=O)COC(=O)CNC(=O)c1ccc(Oc2ccccc2)cc1	none
CCOC(=O)C(NCCc1ccccc1F)(NC(C)=O)C(F)(F)F (stereo not given)	none (no result: H69AR inhibit, HUVEC prolif 384, Lung fibro prol, Candida biofilm)
COc1cc(NC(=O)Nc2ccccc2)c(OC)cc1NC(=O)CN1CCCCC1	HUVEC prolif 384 12
COc1ccc(CN2CCN(CC(O)Cn3c4ccccc4c4ccccc43)CC2)cc1 (stereo not given)	none (no result: H69AR inhibit, HUVEC prolif 384, Lung fibro prol, Candida biofilm)
CSc1ccc(/C=C(\C#N)C(=O)Nc2cccc(C)c2)cc1	none (no result: H69AR inhibit, HUVEC prolif 384, Lung fibro prol, Candida biofilm)
O=C(CSc1nnc(Nc2ccccc2)s1)NN1C(=O)NC2(CCCCC2)C1=O	none (no result: H69AR inhibit, HUVEC prolif 384, Lung fibro prol, Candida biofilm)
C=CCn1c(CNC(=O)c2ccco2)nnc1SCC(=O)N1c2ccccc2Sc2ccccc21	H69AR inhibit 34
Cc1cc(C)c(S(=O)(=O)N(C2=NCCS2)S(=O)(=O)c2c(C)cc(C)cc2C)c(C)c1	H69AR inhibit 22.3
COc1ccc(OC)c(N=c2oc3c(OC)cccc3cc2C(=O)NCc2ccco2)c1	none (no result: bCat KO growth, HCT116 PTEN-null)
Cc1cccn2c(=O)c(/C=C(\C#N)S(=O)(=O)c3ccccc3)c(Oc3ccc(Cl)cc3)nc12	bCat KO growth 3.6, HCT116 PTEN-null 2.2 (no result: H69AR inhibit, HUVEC prolif 384, Lung fibro prol, Candida biofilm)
COc1ccc(N2CCN(Cc3nc(N)nc(Nc4ccc(C)c(Cl)c4)n3)CC2)cc1	H69AR inhibit 23, bCat KO growth 0.8, HCT116 PTEN-null 1.4
Cc1nn(C)c(C(=O)N2CCOCC2)c1Cl	none (no result: H69AR inhibit, HUVEC prolif 384, Lung fibro prol, Candida biofilm)
OC1C2CN3CCN(C2)CC1(Cc1ccccc1)C3 (stereo not given)	bCat KO growth 1.4, HCT116 PTEN-null 0.7
CCCCOCCCNC(=O)c1ccc([N+](=O)[O-])c(C)c1	none (no result: H69AR inhibit, HUVEC prolif 384, Lung fibro prol, Candida biofilm)
COC(=O)c1ccc(CSc2nc3c(cnn3-c3ccc(C)cc3)c(=O)[nH]2)o1	H69AR inhibit 20.1, HUVEC prolif 384 29.0
COC(=O)c1cc2nc(-c3ccccc3)cc(C)n2n1	none
